Here are results for two molecules from ChEMBL document CHEMBL3046408, “Disease control effect of strevertenes produced by Streptomyces psammoticus against tomato fusarium wilt” (J Agric Food Chem, 2011).

Converted amounts (≈) assume the structure as drawn. The source made the active and inactive calls. The calls are words filed in the database; no cut-off is given here.

Series [1] deals with Ilyonectria destructans. The series can be described thus: Antifungal activity against Ilyonectria radicicola assessed as complete growth inhibition after 1 to 3 days by CLSI M38-A method. It is filed as functional. Summed up: (§1)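 Broth microdilution in 96-well plates following CLSI M38-A. Conidial suspensions were dispensed to a final (0.5-5) × 10^4 spores/mL, with compound at final 0.125 to 64 μg/mL. Plates were incubated at 28 °C for 1-3 days. MIC was read visually as the lowest concentration giving complete growth inhibition.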

Series [2] concerns Sclerotinia sclerotiorum. The series can be described thus: Antifungal activity against Sclerotinia sclerotiorum assessed as complete growth inhibition after 1 to 3 days by CLSI M38-A method. Format: functional. In short, it runs like this:
(§2)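 CLSI M38-A microdilution in 96-well plates, inoculated with mycelial-fragment suspensions at a final (0.5-5) × 10^4 fragments/mL. Compound was added at final concentrations from 0.125 to 64 μg/mL. After 1-3 days at 28 °C, MIC was scored by eye as the lowest concentration completely inhibiting growth.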

Series [3] concerns Colletotrichum coccodes. The series can be described thus: Antifungal activity against Colletotrichum cocodes assessed as complete growth inhibition after 1 to 3 days by CLSI M38-A method. It is filed as functional. Summed up: as §1
For series [4], the system named is Cercospora canescens. Description: Antifungal activity against Cercospora canescens assessed as complete growth inhibition after 1 to 3 days by CLSI M38-A method. Format: functional. In short, it runs like this:
as §1

Series [5] concerns Rhizoctonia solani. Description: Antifungal activity against Rhizoctonia solani assessed as complete growth inhibition after 1 to 3 days by CLSI M38-A method. Format: functional. Summed up:
as §2

The subject of series [6] is Solanum lycopersicum. The series can be described thus: Phytotoxicity in Solanum lycopersicum (tomato) plants upto 500 ug/mL. Format: organism-based. The settings on record: in vivo.
Series [7] has as its system Alternaria brassicicola. The series can be described thus: Antifungal activity against Alternaria brassicola assessed as complete growth inhibition after 1 to 3 days by CLSI M38-A method. It is filed as functional. In short, it runs like this:
as §1

Series [8] relates to Fusarium oxysporum f. sp. lycopersici. Description: Antifungal activity against Fusarium oxysporum f.sp. lycopersici JCM 12575 in tomato plants assessed as inhibition of Fusarium wilt disease severity at 1 ug/mL measured after 10 days of inoculation under green house condition. Format: functional, organism-based. In short, it runs like this: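 Greenhouse assay. F. oxysporum f.sp. lycopersici JCM 12575 was grown in Czapek Dox broth at 28 °C for 14 days, and the inoculum was 2 × 10^6 conidia/mL. Wounded tomato seedling roots were dipped for 10 min, potted, and soil-drenched with 5 mL of compound (1, 10, 100, 500 μg/mL); controls received sterile water. Plants spent 24 h in a 28 °C dew chamber, then went to the greenhouse. Disease severity was scored 0-5 at 10 days post-inoculation.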

Series [9] relates to Colletotrichum gloeosporioides. Description: Antifungal activity against Colletotrichum gloeosporioides assessed as complete growth inhibition after 1 to 3 days by CLSI M38-A method. It is filed as functional. Summed up:
as §1

Series [10] concerns Fusarium oxysporum f. sp. cucumerinum. Description: Antifungal activity against Fusarium oxysporum f.sp. cucumerinum assessed as complete growth inhibition after 1 to 3 days by CLSI M38-A method. Format: functional. Summed up:
as §1

Series [11] relates to Fusarium oxysporum f. sp. lycopersici. Description: Antifungal activity against Fusarium oxysporum f.sp. lycopersici assessed as complete growth inhibition after 1 to 3 days by CLSI M38-A method. It is filed as functional. Summed up:
as §1

The subject of series [12] is Diaporthe citri. The series can be described thus: Antifungal activity against Diaporthe citri assessed as complete growth inhibition after 1 to 3 days by CLSI M38-A method. It is filed as functional. In short, it runs like this:
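Broth microdilution following CLSI M38-A. Mycelial-fragment suspension of the fungus at a final (0.5-5) × 10^4 fragments/mL. Antibiotic added to final concentrations of 0.125 to 64 μg/mL. Incubated at 28 °C for 1-3 days. Wells read visually; MIC is the lowest concentration giving complete growth inhibition.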

For series [13], the system named is Alternaria mali. Description: Antifungal activity against Alternaria mali assessed as complete growth inhibition after 1 to 3 days by CLSI M38-A method. Format: functional. In short, it runs like this: as §1
Series [14] deals with Aspergillus oryzae. Description: Antifungal activity against Aspergillus oryzae assessed as complete growth inhibition after 1 to 3 days by CLSI M38-A method. Format: functional. In short, it runs like this: as §1
The subject of series [15] is Colletotrichum orbiculare. The series can be described thus: Antifungal activity against Colletotrichum orbiculare assessed as complete growth inhibition after 1 to 3 days by CLSI M38-A method. Format: functional. Summed up: as §1

As usually defined, the MIC is the lowest concentration that inhibits growth of the organism. For the molecule `C[C@H]1/C=C/C=C/C=C/C=C/C=C/[C@@H](O)[C@H](C(=O)O)[C@H](O)C[C@H](O)CCC[C@H](O)C[C@H](O)C[C@H](O)[C@@H](C)C(=O)O[C@@H]1C` [STREVERTENE A], the MIC in series [1] was 16 µg/mL (≈ 27.6 µM); in series [2], 8 µg/mL (≈ 13.8 µM); in series [3] it was 8 µg/mL (≈ 13.8 µM); in series [4] it was 16 µg/mL (≈ 27.6 µM); in [5], above 64 µg/mL; in series [7] it was above 64 µg/mL. The MIC in [9] came out at 8 µg/mL (≈ 13.8 µM); in [10] it was 16 µg/mL (≈ 27.6 µM); in [11], 16 µg/mL (≈ 27.6 µM); in series [12] it was 32 µg/mL (≈ 55.1 µM); in series [13] it was 16 µg/mL (≈ 27.6 µM); in [14] it was 16 µg/mL (≈ 27.6 µM). Besides, the MIC in [15] was determined as 8 µg/mL (≈ 13.8 µM). Moreover, the Activity entry in series [6] is “Non-toxic”. The inhibition entry in [8] is “Active”.
Regarding `CC[C@H]1C(=O)O[C@H](C)[C@@H](C)/C=C/C=C/C=C/C=C/C=C/[C@@H](O)[C@H](C(=O)O)[C@H](O)C[C@H](O)CCC[C@H](O)C[C@H](O)C[C@@H]1O` [STREVERTENE B], the MIC in series [1] is 16 µg/mL (≈ 26.9 µM); in series [2], 8 µg/mL (≈ 13.5 µM); in series [3] it was 8 µg/mL (≈ 13.5 µM); in series [4], 32 µg/mL (≈ 53.8 µM); in series [5], above 64 µg/mL; in series [7], above 64 µg/mL. Further, the MIC in series [9] came to 8 µg/mL (≈ 13.5 µM); in series [10], 8 µg/mL (≈ 13.5 µM); in [11], 8 µg/mL (≈ 13.5 µM); in [12] it was 32 µg/mL (≈ 53.8 µM); in series [13] it was 16 µg/mL (≈ 26.9 µM); in [14], 10 µg/mL (≈ 16.8 µM). For the same molecule, the MIC in series [15] came to 4 µg/mL (≈ 6.73 µM). Further, in series [6], the Activity entry is recorded as “Non-toxic”. Moreover, in series [8], the inhibition result was “Active”.
